Test results as given in ChEMBL document CHEMBL1143122, “Novel analogs of D-e-MAPP and B13. Part 1: synthesis and evaluation as potential anticancer agents” (Bioorg Med Chem, 2008).

How the values were obtained:
Type in all cases: functional
786-0 = experiment: Antiproliferative activity against human 786-0 cells after 48 hrs; settings: 786-0, 48 h
In short: (§1)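 NCI 60-cell screen. Cells were grown in RPMI 1640 with 5% FBS and 2 mM L-glutamine, then plated at 5,000–40,000 cells/well according to doubling time and preincubated for 24 h at 37 °C in 5% CO2. Compounds were dissolved in DMSO at 400× the top final concentration and tested at five 10-fold dilutions from 10−4 to 10−8 M for 48 h. Growth was read spectrophotometrically; GI50 is 50% net protein reduction.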

ACHN = experiment: Antiproliferative activity against human ACHN cells after 48 hrs; in short: as §1
A549 = experiment: Antiproliferative activity against human A549 cells after 48 hrs; settings: A549, 48 h; in short: as §1
NCI-H522 = experiment: Antiproliferative activity against human NCI-H522 cells after 48 hrs; settings: NCI-H522, 48 h; in short: as §1
HCT-116 = experiment: Antiproliferative activity against human HCT116 cells after 48 hrs; settings: HCT-116, 48 h; in short: as §1
A498 = experiment: Antiproliferative activity against human A498 cells after 48 hrs; settings: A498, 48 h; in short: as §1
SF-539 = experiment: Antiproliferative activity against human SF539 cells after 48 hrs; settings: SF-539, 48 h; in short: as §1
[1] = Antiproliferative activity against human NCI-ADR-RES cells after 48 hrs; in short: as §1
SK-OV-3 = experiment: Antiproliferative activity against human SKOV3 cells after 48 hrs; settings: SK-OV-3, 48 h; in short: as §1
MOLT-4 = experiment: Antiproliferative activity against human MOLT4 cells after 48 hrs; settings: MOLT-4, 48 h; in short: as §1
MDA-MB-435 = experiment: Antiproliferative activity against human MDA-MB-435 cells after 48 hrs; in short: as §1
UO-31 = experiment: Antiproliferative activity against human UO31 cells after 48 hrs; settings: UO-31, 48 h
In short: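 NCI 60-cell-line screen. Lines grown in RPMI 1640 with 5% fetal bovine serum and 2 mM L-glutamine, plated at 5,000–40,000 cells/well according to doubling time, left 24 h at 37 °C in 5% CO2. Drug stocks in DMSO at 400-fold the top final concentration. Five 10-fold dilutions, 10−4 to 10−8 M, incubated 48 h. Growth read spectrophotometrically as net protein; GI50 taken as 50% reduction.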

NCI-H460 = experiment: Antiproliferative activity against human NCI-H460 cells after 48 hrs; settings: NCI-H460, 48 h; in short: as §1
SK-MEL-28 = experiment: Antiproliferative activity against human SKMEL28 cells after 48 hrs; settings: SK-MEL-28, 48 h; in short: as §1
LOX IMVI = experiment: Antiproliferative activity against human LOXIMVI cells after 48 hrs; in short: as §1
Malme-3M = experiment: Antiproliferative activity against human MALME3M cells after 48 hrs; in short: as §1
[2] = read-out: Log LC50 (the source's name) (converted)

C[C@@H](NC(=O)CCCCCCCCCCCCCCC[n+]1ccccc1)[C@@H](O)c1ccccc1.[Br-]
CC50 (786-0; [2]): 34.7 µM
TGI (786-0; read-out: Log TGI (converted)): 8.51 µM
GI50 (ACHN): 17 µM
CC50 (ACHN; [2]): 64.6 µM
TGI (ACHN; read-out: Log TGI (converted)): 33.1 µM
GI50 (A549): 4.37 µM
CC50 (A549; [2]): > 100 µM
TGI (A549; read-out: Log TGI (converted)): 43.7 µM
GI50 (NCI-H522): 1.48 µM
TGI (NCI-H522; read-out: Log TGI (converted)): 3.63 µM
GI50 (HCT-116): 3.39 µM
LC50 (HCT-116): 58.9 µM
TGI (HCT-116; read-out: Log TGI (converted)): 13.2 µM
GI50 (A498): 12.9 µM
CC50 (A498; [2]): 61.7 µM
TGI (A498; read-out: Log TGI (converted)): 28.2 µM
GI50 (SF-539): 2.04 µM
LC50 (SF-539): > 100 µM
TGI (SF-539; read-out: Log TGI (converted)): 5.5 µM
GI50 [1]: 19.5 µM
LC50 [1]: 85.1 µM
TGI ([1]; read-out: Log TGI (converted)): 40.7 µM
GI50 (SK-OV-3): 3.09 µM
CC50 (SK-OV-3; [2]): 60.3 µM
TGI (SK-OV-3; read-out: Log TGI (converted)): 13.5 µM
GI50 (MOLT-4): 2.51 µM
LC50 (MOLT-4): 100 µM
TGI (MOLT-4; read-out: Log TGI (converted)): 6.46 µM
GI50 (MDA-MB-435): 1.58 µM
GI50 (MDA-MB-435; Homo sapiens, MDA-MB-435, 48 h): 1.78 µM
LC50 (MDA-MB-435; Homo sapiens, MDA-MB-435, 48 h): 5.5 µM
TGI (MDA-MB-435; Homo sapiens, MDA-MB-435, 48 h, read-out: Log TGI (converted)): 2.95 µM
GI50 (UO-31): 19.1 µM
LC50 (UO-31): 93.3 µM
TGI (UO-31; read-out: Log TGI (converted)): 41.7 µM
GI50 (NCI-H460): 2.95 µM
CC50 (NCI-H460; [2]): > 100 µM
TGI (NCI-H460; read-out: Log TGI (converted)): 11.5 µM
GI50 (SK-MEL-28): 1.7 µM
LC50 (SK-MEL-28): 5.75 µM
TGI (SK-MEL-28; read-out: Log TGI (converted)): 3.16 µM
GI50 (LOX IMVI): 3.55 µM
LC50 (LOX IMVI): 51.3 µM
TGI (LOX IMVI; read-out: Log TGI (converted)): 13.5 µM
GI50 (Malme-3M): 1.66 µM
LC50 (Malme-3M): 5.75 µM
TGI (Malme-3M; read-out: Log TGI (converted)): 3.09 µM
